Measured values from ChEMBL document CHEMBL3352206, “Discovery of substituted 4-aminoquinazolines as selective Toll-like receptor 4 ligands” (Bioorg Med Chem Lett, 2014).
Activity calls are given as the source filed them. No cut-off for these calls is given here.

Key:
HepG2 = experiment: Cytotoxicity against human HepG2 cells at 10 uM by MTT assay; type: functional
How it was run: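 HepG2 viability by MTT at 10 μM compound; OD570–650 normalized to vehicle-treated cells in the same experiment.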

[1] = target: Toll-like receptor 4 (Homo sapiens) (UniProt O00206); experiment: Activation of human TLR4 fransfectoma in HEK Blue cells at 0.5 uM relative to LPS; type: cell-based; details: HEK293
How it was run: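 hTLR4 HEK Blue transfectoma cells incubated with compound at 0.5 μM for 20–22 h; SEAP read by QuantiBlue OD630. Values normalized to LPS (100 ng/mL) positive control set at 100.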

PBMC [2] = experiment: Induction of IL-8 level in human PBMC at 0.5 uM by ELISA relative to LPS; type: functional
How it was run: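 Primary human PBMC stimulated overnight with compound at 0.5 μM; IL-8 in supernatant by ELISA, normalized to LPS (100 ng/mL) set at 100.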

BMDC [3] = experiment: Induction of CD80 expression in wild type CD11c+ population of mouse BMDC; type: functional
How it was run: (§1)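 BMDC from wild-type or Tlr4−/− mice treated with compound or vehicle (0.5% DMSO); stained for CD11c plus CD40, CD80 or CD86. Marker expression assessed by flow cytometry on gated CD11c+ cells.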

[4] = target: T1, Toll-like receptor 4/MD-2 (Homo sapiens) (UniProt O00206+Q9Y6Y9); experiment: Activation of human TLR4/MD2 complex expressed in HEK293 Blue cells coexpressing CD14 assessed as SEAP secretion at 10 uM after 20 to 24 hrs by SEAPorter assay; type: cell-based
PBMC [5] = experiment: Cytotoxicity against human PBMC at 10 uM after 18 hrs incubation by MTT assay; type: cell-based
How it was run: (§2)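 Human PBMC or mouse BMDC incubated 18 h with compound at 10 μM; viability by MTT assay, reported as percent.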

PBMC [6] = experiment: Induction of CD83 expression in CD11c+ HLA-DR+ population of human PBMC; type: functional, cell-based
How it was run: (§3)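 Human PBMC incubated overnight with compound at 5 μM; CD80 and CD83 measured by flow cytometry on gated CD11c+HLA-DR+ cells. Two independent experiments.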

L929 = experiment: Induction of type 1 IFN release in mouse L929-ISRE cells assessed as luciferase release at 10 uM; type: functional, cell-based
How it was run: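 Human PBMC incubated overnight with compound (10 μM), LPS (10 ng/mL) or vehicle; type I IFN in supernatant quantified as luciferase release from L929-ISRE reporter cells. Mean ± SEM of triplicates.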

BMDC [7] = experiment: Induction of CD86 expression in wild type CD11c+ population of mouse BMDC; type: functional; how it was run: as §1
PBMC [8] = experiment: Induction of IL-8 level in human PBMC at < 1 uM by ELISA; type: functional, cell-based
How it was run: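 Mouse BMDC or human PBMC stimulated overnight with graded compound concentrations; IL-6 (mouse) or IL-8 (human) in supernatant by ELISA. Mean ± SEM of triplicates, two independent experiments.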

BMDC [9] = experiment: Induction of CD40 expression in wild type CD11c+ population of mouse BMDC; type: functional; how it was run: as §1
PBMC [10] = experiment: Induction of CD80 expression in CD11c+ HLA-DR+ population of human PBMC; type: functional, cell-based; how it was run: as §3
[11] = target: Toll-like receptor 4/MD-2/CD14 (Mus musculus) (UniProt Q9QUK6+Q9JHF9+P10810); experiment: Activation of mouse TLR4/MD2 complex in mouse RAW264.7 cells assessed as induction of NFkappaB activation incubated for 18 hrs
[12] = target: T1, Toll-like receptor 4/MD-2 (Homo sapiens); experiment: Activation of human TLR4/MD2 complex expressed in HEK293 Blue cells coexpressing CD14 assessed as SEAP secretion at 10 uM after 20 to 24 hrs by SEAPorter assay in presence of Rhodobacter sphaeroides LPS; type: cell-based
How it was run: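 hTLR4/MD-2/CD14 transfectoma cells given 10 μM compound or 10 ng/mL LPS, with or without the TLR4 antagonist LPS-RS (Rhodobacter sphaeroides LPS; 12, 111, 1000 ng/mL). TLR4/NF-κB activation read as SEAP in supernatant. One-way ANOVA with Dunnett's test versus vehicle.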

[13] = target: T1, Toll-like receptor 4/MD-2 (Homo sapiens); experiment: Activation of human TLR4/MD2 complex expressed in HEK293 Blue cells assessed as SEAP secretion at 10 uM after 20 to 24 hrs by SEAPorter assay
[14] = target: Toll-like receptor 4 (Homo sapiens) (UniProt O00206); experiment: Activation of human TLR4 complex expressed in MD2-deficient HEK293 Blue cells coexpressing CD14 assessed as SEAP secretion at 10 uM after 20 to 24 hrs by SEAPorter assay; type: cell-based
BMDC [15] = experiment: Induction of CD80 expression in TLR4-deficient CD11c+ population of mouse BMDC; type: functional; how it was run: as §1
PBMC [16] = experiment: Induction of IL-8 expression in human PBMC by ELISA in presence of polymyxin B; type: functional, cell-based
How it was run: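 Human PBMC incubated overnight with compound, alone or with polymyxin B (10 μg/mL); IL-8 in supernatant by ELISA. Mean ± SEM of triplicates, two independent experiments.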

BMDC [17] = experiment: Induction of CD40 expression in TLR4-deficient CD11c+ population of mouse BMDC; type: functional; how it was run: as §1
BMDC [18] = experiment: Induction of IL-6 production in TLR4-deficient mouse BMDC at 10 uM by ELISA; type: functional
How it was run: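 BMDC from wild-type and TLR4-deficient mice stimulated with compound at 10 μM; IL-6 in culture supernatant by ELISA.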

BMDC [19] = experiment: Induction of CD86 expression in TLR4-deficient CD11c+ population of mouse BMDC; type: functional; how it was run: as §1
[20] = Cytotoxicity against mouse BMDC at 10 uM after 18 hrs incubation by MTT assay; how it was run: as §2
[21] = target: T1, Toll-like receptor 4/MD-2 (Homo sapiens); experiment: Activation of human TLR4/MD2 complex in human THP1 cells assessed as induction of NFkappaB activation incubated for 18 hrs; type: cell-based; details: THP-1
How it was run: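 CellSensor THP-1 or RAW264.7 cells carrying an NF-κB-driven FRET β-lactamase reporter; graded compound concentrations for 18 h. NF-κB activation normalized to LPS (5 ng/mL) and expressed as percent activation.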

Sequence of Toll-like receptor 4 (Homo sapiens) (O00206 whole entry): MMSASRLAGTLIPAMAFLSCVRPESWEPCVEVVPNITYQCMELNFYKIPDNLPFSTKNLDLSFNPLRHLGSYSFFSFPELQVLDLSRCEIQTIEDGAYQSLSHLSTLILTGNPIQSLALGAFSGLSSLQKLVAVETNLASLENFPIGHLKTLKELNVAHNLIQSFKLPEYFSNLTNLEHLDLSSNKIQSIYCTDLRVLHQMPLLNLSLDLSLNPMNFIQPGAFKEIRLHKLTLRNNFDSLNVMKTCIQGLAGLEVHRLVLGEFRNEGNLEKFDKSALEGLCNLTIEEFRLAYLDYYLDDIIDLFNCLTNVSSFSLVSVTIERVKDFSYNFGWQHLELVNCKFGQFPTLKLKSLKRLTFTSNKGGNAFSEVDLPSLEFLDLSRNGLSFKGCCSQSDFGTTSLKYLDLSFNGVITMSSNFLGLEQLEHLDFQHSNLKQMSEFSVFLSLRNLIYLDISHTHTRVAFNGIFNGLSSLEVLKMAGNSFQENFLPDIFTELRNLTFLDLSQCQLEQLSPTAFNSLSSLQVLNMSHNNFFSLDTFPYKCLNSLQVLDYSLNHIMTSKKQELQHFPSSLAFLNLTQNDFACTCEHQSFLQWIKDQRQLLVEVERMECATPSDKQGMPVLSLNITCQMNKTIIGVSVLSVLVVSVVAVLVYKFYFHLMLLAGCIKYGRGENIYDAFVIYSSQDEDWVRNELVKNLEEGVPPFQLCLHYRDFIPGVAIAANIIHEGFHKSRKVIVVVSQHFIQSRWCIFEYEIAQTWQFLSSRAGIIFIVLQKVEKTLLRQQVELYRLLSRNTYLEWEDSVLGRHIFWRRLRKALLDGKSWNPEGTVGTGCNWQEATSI

Row | Compound | Activity (HepG2) | Activity [1] | Activity (PBMC [2]) | other results
1 | O=C(O)c1nc(Nc2cc(Oc3ccccc3Br)cc([N+](=O)[O-])c2)c2ccccc2n1 | 96.3% | 1.6% | 0% | –
2 | COC(=O)c1nc(Nc2cc(Oc3ccccc3)cc([N+](=O)[O-])c2)c2ccccc2n1 | 116.4% | 0.4% | 0.2% | –
3 | CCOC(=O)c1nc(Nc2cc(N)cc(Oc3ccccc3)c2)c2ccccc2n1 | 106.1% | 0.6% | 0.3% | –
4 | CCOC(=O)c1nc(Nc2cc(Oc3ccccc3)cc([N+](=O)[O-])c2)c2ccccc2n1 | 93.5% | 49.1% | – | Activity (BMDC [3]): Active; Activity [4]: Active; Activity (PBMC [5]): 112%; Activity (PBMC [6]): Active; Activity (L929): Active; Activity (BMDC [7]): Active; Activity (PBMC [8]): Active; Activity (BMDC [9]): Active; Activity (PBMC [10]): Active; Activity [11]: Active; Activity [12]: inactive; Activity [13]: inactive; Activity [14]: inactive; Activity (BMDC [15]): inactive; Activity (PBMC [16]): Active; Activity (BMDC [17]): inactive; Activity (BMDC [18]): inactive; Activity (BMDC [19]): inactive; Activity [20]: 117%; Activity [21]: Active
5 | NC(=O)c1nc(Nc2cc(Oc3ccccc3)cc([N+](=O)[O-])c2)c2ccccc2n1 | 78.4% | 0% | 0.3% | –
6 | CC(C)OC(=O)c1nc(Nc2cc(Oc3ccccc3Br)cc([N+](=O)[O-])c2)c2ccccc2n1 | 106.5% | 67.8% | – | –
7 | CCOC(=O)c1nc(Nc2cc(Oc3ccccc3Br)cc([N+](=O)[O-])c2)c2ccccc2n1 | 90.8% | 79% | – | –
8 | CC(C)CCOC(=O)c1nc(Nc2cc(Oc3ccccc3)cc([N+](=O)[O-])c2)c2ccccc2n1 | 63.4% | 8.4% | 2.2% | –
9 | CCOC(=O)c1nc(Nc2cc(Oc3c(C)cccc3C)cc([N+](=O)[O-])c2)c2ccccc2n1 | 106.3% | 0.6% | 0% | –
10 | CCOC(=O)c1nc(Nc2cc(Oc3ccccc3I)cc([N+](=O)[O-])c2)c2ccccc2n1 | 93.8% | 65.5% | – | –
11 | CCOC(=O)c1nc(Nc2cc(Oc3ccccc3CC)cc([N+](=O)[O-])c2)c2ccccc2n1 | 98.9% | 4.2% | 3.2% | –
12 | CCOC(=O)c1nc(Nc2cc(Oc3ccc(C)cc3)cc([N+](=O)[O-])c2)c2ccccc2n1 | 108.8% | 0.5% | 0.4% | –
13 | O=C(O)c1nc(Nc2cc(Oc3ccccc3)cc([N+](=O)[O-])c2)c2ccccc2n1 | 84.5% | 0.6% | 0.5% | –
14 | CCOC(=O)c1nc(Nc2cc(Oc3ccccc3C(F)(F)F)cc([N+](=O)[O-])c2)c2ccccc2n1 | 67.1% | 58.7% | – | –
15 | Nc1cc(Nc2nc(C(=O)O)nc3ccccc23)cc(Oc2ccccc2)c1 | 105% | 1.1% | 0.3% | –
16 | CC(C)OC(=O)c1nc(Nc2cc(Oc3ccccc3)cc([N+](=O)[O-])c2)c2ccccc2n1 | 65.6% | 7.4% | 2.1% | –
17 | CCOC(=O)c1nc(Nc2cc(Oc3ccc4ccccc4c3)cc([N+](=O)[O-])c2)c2ccccc2n1 | 111.4% | 0.8% | 0% | –
18 | CCOC(=O)c1nc(Nc2cc(Oc3ccccc3C)cc([N+](=O)[O-])c2)c2ccccc2n1 | 96.7% | 45.5% | – | –
19 | CCNC(=O)c1nc(Nc2cc(Oc3ccccc3)cc([N+](=O)[O-])c2)c2ccccc2n1 | 107.4% | 2.2% | 1.5% | –
20 | CCOC(=O)c1nc(Nc2cc(Oc3ccccc3Cl)cc([N+](=O)[O-])c2)c2ccccc2n1 | 107.4% | 73.9% | – | –
21 | CCOC(=O)c1nc(Nc2cc(Oc3cccc(C)c3)cc([N+](=O)[O-])c2)c2ccccc2n1 | 109.9% | 14.5% | 5.8% | –
